Source: PubChem BioAssay
Hits are enriched below; roughly 3.1% of the tested compounds scored in any of these assays.
KCNQ1 inh: human KCNQ1 channel inhibition. P51787. CHO-K1 KCNQ1, FluxOR thallium flux fluorescence; hits give high values. B-score at 10 µM. 1.3% of 310,000 active;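 active = compounds whose thallium flux B-score, printed positive for inhibition, exceeds three library SD while starting fluorescence stays within three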;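 note: channel opened by potassium depolarization with thallium stimulus after 20 min compound exposure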
hERG protect: shields human hERG channel from block by proarrhythmic agents; Q12809; CHO-hERG, FluxOR thallium flux, dofetilide IC70 present; activation (rescue from dofetilide block), less the hit threshold, % at 10 µM; 0.51% of 310,000 active;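 active = activation above the mean of controls blocked by dofetilide plus 5 SD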;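 note: thallium influx through hERG after potassium depolarization seen as dye fluorescence rise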
KCNK9 block: human KCNK9 channel inhibition | B-score at 10 µM | 1.2% of 310,000 active | Q9NPC2 | HEK293 KCNK9, FluxOR thallium flux fluorescence; hits give low values;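 active = ratio B-score over 3 SD below the library mean, with starting fluorescence within 5 SD of its mean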;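 note: negative B-score means less thallium flux so channel inhibition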
Target sequence (Q9NPC2 whole entry, looked up): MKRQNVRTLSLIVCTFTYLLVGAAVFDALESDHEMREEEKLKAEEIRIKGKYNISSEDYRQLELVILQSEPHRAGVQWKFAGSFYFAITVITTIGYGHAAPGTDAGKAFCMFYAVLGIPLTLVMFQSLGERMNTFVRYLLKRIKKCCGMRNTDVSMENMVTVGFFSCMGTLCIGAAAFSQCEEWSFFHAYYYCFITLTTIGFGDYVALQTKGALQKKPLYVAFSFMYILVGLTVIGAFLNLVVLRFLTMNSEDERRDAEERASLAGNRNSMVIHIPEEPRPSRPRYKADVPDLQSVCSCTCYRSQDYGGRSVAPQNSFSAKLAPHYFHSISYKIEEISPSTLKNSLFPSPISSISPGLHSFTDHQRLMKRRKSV
KCNQ1 act: human KCNQ1 channel potentiation or activation. B-score at 10 µM. CHO-K1 KCNQ1, thallium flux FluxOR fluorescence; hits give high values. 0.35% of 310,000 active;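 active = fluorescence ratio B-score, a plate-corrected score, at least three library SD, with initial intensity B-score within 5 SD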
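Test system: CHO-K1 cells stably expressing KCNQ1 / Medium: assay buffer / Also added: depolarizing K+/Tl+ stimulus, K2SO4 and Tl2SO4 each 12.5 mM in 5x stock / Incubation: 90 min dye loading and 20 min compound exposure, both at room temperature / Signal: thallium influx via FluxOR fluorescence, kinetic imaging / Evaluation: B score of baseline-normalized fluorescence ratio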
KCNK3 inh: human KCNK3 channel inhibition, primary screen. 0.84% of 340,000 active. B-score at 10 µM. CHO-KCNK3 thallium flux, FluxOR fluorescence; hits give low values. O14649. AID 602410;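 active = B-score under library mean minus 4 SD, starting fluorescence ratio at most library mean plus 5 SD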;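 note: more negative B-score means stronger inhibition of thallium flux through KCNK3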
Starred values were filed as active, the others as inactive; i = inactive; . = no result shown; ! = a repeat was not active.

SMILES	KCNQ1 inh	hERG protect	KCNK9 block	KCNQ1 act	KCNK3 inh
O=c1c(-c2cccc3ccccc23)[n+]([O-])c2ccccc2n1O	i	9.5*	i	i	i
Cc1ccc(S(=O)(=O)N2CCCCC2)cc1NC(=O)C1CC(=O)N(c2ccc3c(c2)OCCO3)C1 (stereo not given)	i	-13.5	i	i	i
CCOc1ccccc1C=C1SC(=S)N(CC)C1=O	.	.	.	.	-9.66*
Cc1ccc(/C=C2\SC(=S)N(/N=C/c3cc([N+](=O)[O-])ccc3O)C2=O)o1	6*	-3.4	i	i	i
CC(C)N=c1cc2n(-c3ccc(Cl)cc3)c3ccccc3nc-2cc1Nc1ccc(Cl)cc1	17*	-22.4	-10.1*	i	i
CN(CCCC(=O)O)c1ccc(N=Nc2ccc([N+](=O)[O-])cc2)cc1	i	-3.1	i	i	i
CC1(C)CC(=O)C2=C(C1)NC1=C(C(=O)c3ccccc31)C2c1cc([N+](=O)[O-])ccc1O (stereo not given)	6*	-12.8	i	i	i
Cc1c(C(=O)NCCN2CCOCC2)oc2ccccc12	i	48.2*	i	i	i
COc1ccc(C(=O)CC(Nc2ccc([N+](=O)[O-])cc2)c2ccc(OC)cc2)cc1 (stereo not given)	9*	-12.2	i	i	i
O=C(CNC(=O)C12CC3CC(CC(C3)C1)C2)OCc1cc(=O)n2cc(Br)ccc2n1	i	6.1*	i	i	i
O=C(N/N=C/c1c(O)ccc2ccccc12)c1ccc(Br)o1	6*	-15.1	i	i	i
N/C(=N\OC(=O)c1cccc2ccccc12)c1ccncc1	i	-14.3	i	i	i
O=C(Cc1ccc(NC(=O)C2CCN(C(=O)C3CCCCC3)CC2)cc1)Nc1ccc(C(=O)N2CCOCC2)cc1	.	.	.	.	i
O=C(Cc1ccc(Cl)cc1)NC(=S)Nc1ccccc1N1CCOCC1	.	.	.	.	i
CCC1CCCCN1Cc1ccc(OC)c(C)c1C (stereo not given)	i	5.3*	i	i	i
COc1ccc(CNCC(O)(c2ccccc2)c2ccc(F)cc2)cc1 (stereo not given)	i	-11.5	i	i	i
CCCN1CCC(=O)N([C@H](CO)CC(C)C)CC1	i	-6.5	i	i	i
COc1cc(C)c(NC(=S)Nc2ccc(Cl)c(Cl)c2)cc1OC	6*	-18.2	i	i	i
CCOC(=O)CSc1nc(C(C)C)nc2sc(C)c(C)c12	i	-8.4	i	i	i
O=C(c1ccccc1)C(Nc1ccccn1)c1ccccc1 (stereo not given)	i	-13.4	-7.05*	i	i
CC1(C)[C@@H](O)CC[C@]2(C)C3C(O)C=C4[C@H]5C[C@@](C)(C(=O)O)CC[C@]5(C)CC[C@]4(C)[C@]3(C)CC[C@@H]12 (stereo not given in full)	i	-9.2	i	13*	.
COc1cccc(/C=C2/CCC(CN(C)C)C2=O)c1 (stereo not given)	.	.	.	.	i
O=C(CN(C(=O)CCC(=O)Nc1ccccn1)C1CCCC1)NCc1ccccc1	i	-8.4	i	i	i
Oc1c(/C=N/c2ccccn2)sc2ccccc12	i	-9.1	i	11*	i
COc1ccc(NC(=O)N(C)C[C@H]2Oc3ccc(NC(=O)Nc4c(C)noc4C)cc3C(=O)N([C@H](C)CO)C[C@@H]2C)cc1	.	.	.	.	i
SMILES	KCNQ1 inh	hERG protect	KCNK9 block	KCNQ1 act	KCNK3 inh
O=C(O/N=C1\CCCCC1c1ccc([N+](=O)[O-])cc1[N+](=O)[O-])c1c(F)cccc1F (stereo not given)	i	-10.0	i	i	i
Cc1cccc(Sc2nc(-c3ccccc3)ccc2C#N)c1	i	-15.3	-6.59*	i	i
CCOc1ccc(CNc2cccc(SC)c2)cc1	i	-4.6	i	i	i
COCc1cc(CN(C)C(=O)c2oc3c(F)cccc3c2C)[nH]n1	i	-7.9	i	i	i
CCOC(=O)C1CCN(C(=O)c2ccc(NS(=O)(=O)c3ccc4[nH]c(=O)[nH]c4c3)cc2)CC1	.	.	.	.	i
COc1ccccc1/C=C/C(=O)NCC(=O)n1nc(C)cc1C	i	-3.8	i	i	i
O=C1NC(=S)S/C1=C\c1cc2ccccc2nc1N1CCCCC1	i	-6.3	i	i	i
Cc1nn(C(C)(C)C)c(C)c1/C=N/OC(=O)Nc1ccc(Cl)cc1	7*	-14.6	i	i	i
